Assay results taken from ChEMBL document CHEMBL2034818, “Synthesis and evaluation of boronic acids as inhibitors of Penicillin Binding Proteins of classes A, B and C” (Bioorg Med Chem, 2012).
Changes are numbered by the printed parent chain.

Experiments:
[1] = target: D-alanyl-D-alanine carboxypeptidase (Actinomadura sp. R39) (UniProt P39045); assay: Inhibition of Actinomadura sp. R39 PBP using S2d as substrate assessed as residual activity at 1 mM incubated for 60 mins prior to substrate addition by DTNB-based spectrophotometry
In short: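 R39 (Actinomadura, prepared per Granier), 3.5 nM, pre-incubated with inhibitor 60 min at 25 °C in 10 mM sodium phosphate pH 7.2, 100 mM NaCl, 100 mM D-alanine, 0.01 mg/mL BSA; inhibitors from DMF stock, 1% DMF final. Residual activity from initial rate of S2d (1 mM) hydrolysis with DTNB (1 mM), read at 412 nm, corrected for spontaneous hydrolysis; triplicates, uninhibited control six replicates per plate.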

[2] = target: T1, Penicillin-binding protein 2X (Streptococcus pneumoniae R6) (UniProt P59676); assay: Inhibition of penicillin-sensitive Streptococcus pneumoniae R6 PBP2x using S2d as substrate assessed as residual activity at 1 mM incubated for 60 mins prior to substrate addition by DTNB-based spectrophotometry
T1 sequence (whole entry): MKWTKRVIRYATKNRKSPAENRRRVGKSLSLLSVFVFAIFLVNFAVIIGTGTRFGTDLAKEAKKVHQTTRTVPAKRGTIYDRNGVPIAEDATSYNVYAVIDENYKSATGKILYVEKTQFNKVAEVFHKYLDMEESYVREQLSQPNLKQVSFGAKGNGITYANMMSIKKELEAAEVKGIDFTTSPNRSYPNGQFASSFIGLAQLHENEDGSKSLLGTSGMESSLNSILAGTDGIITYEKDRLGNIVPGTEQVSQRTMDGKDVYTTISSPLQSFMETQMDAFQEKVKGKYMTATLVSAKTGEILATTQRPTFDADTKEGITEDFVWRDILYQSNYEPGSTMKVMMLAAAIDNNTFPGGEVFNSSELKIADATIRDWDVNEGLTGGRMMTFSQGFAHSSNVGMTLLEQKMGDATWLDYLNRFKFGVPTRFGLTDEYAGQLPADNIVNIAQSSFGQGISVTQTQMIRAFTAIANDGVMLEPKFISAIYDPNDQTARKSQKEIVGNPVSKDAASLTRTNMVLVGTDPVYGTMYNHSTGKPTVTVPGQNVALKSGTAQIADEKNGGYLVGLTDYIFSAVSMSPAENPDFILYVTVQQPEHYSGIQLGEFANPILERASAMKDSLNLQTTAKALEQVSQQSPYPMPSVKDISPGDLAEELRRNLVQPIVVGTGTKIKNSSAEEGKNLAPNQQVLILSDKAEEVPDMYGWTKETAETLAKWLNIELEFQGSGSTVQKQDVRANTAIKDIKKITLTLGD
In short: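 S. pneumoniae PBP2x-R6, 0.09 µM, pre-incubated with inhibitor in 10 mM sodium phosphate pH 7.0 with 0.01 mg/mL BSA, 60 min, 25 °C; 1% DMF final. S2d (1 mM) plus DTNB (1 mM) then added; residual activity taken from initial hydrolysis rate at 412 nm, corrected for spontaneous hydrolysis; triplicates, six no-inhibitor controls per plate.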

[3] = Inhibition of Streptococcus pneumoniae PBP1b incubated for 60 mins prior to fluoresceyl-ampicillin labelling measured after 20 mins by SDS-PAGE analysis in the presence of triton X 100
In short: (§1)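 Assay A: purified S. pneumoniae PBP1b (0.7 µM) pre-incubated with inhibitor in 10 mM sodium phosphate pH 7.0, 60 min, 25 °C, 0.01% Triton X-100. Remaining active enzyme labelled with fluoresceyl-ampicillin (10 µM), 20 min; reaction stopped, run on SDS-PAGE, fluorescence of the band quantified as residual activity.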

Streptococcus pneumoniae [4] = assay: Inhibition of Streptococcus pneumoniae PBP1b assessed as residual activity at 1mM incubated for 60 mins prior to fluoresceyl-ampicillin labelling measured after 20 mins by SDS-PAGE analysis in the presence of triton X 100; in short: as §1
[5] = target: T2, Penicillin-binding protein 2x (Streptococcus pneumoniae serotype 4 (strain ATCC BAA-334 / TIGR4)) (UniProt P14677); assay: Inhibition of penicillin-resistant Streptococcus pneumoniae 5204 PBP2x using S2d as substrate assessed as residual activity at 1 mM incubated for 4 hrs prior to substrate addition by DNTB-based spectrophotometry
T2 sequence (whole entry): T1 sequence (whole entry) with M385T

Staphylococcus aureus = assay: Inhibition of penicillin-resistant Staphylococcus aureus PBP2a assessed as residual activity at 1 mM incubated for 4 hrs prior to prior to fluoresceyl-ampicillin labelling measured after 20 mins by SDS-PAGE analysis
Enterococcus faecium = assay: Inhibition of penicillin-resistant Enterococcus faecium PBP5fm assessed as residual activity at 1 mM incubated for 4 hrs prior to prior to fluoresceyl-ampicillin labelling measured after 20 mins by SDS-PAGE analysis
[6] = target: T3, D-alanyl-D-alanine carboxypeptidase (Actinomadura sp. R39, UniProt P39045); assay: Inhibition of Actinomadura sp. R39 PBP using S2d as substrate incubated for 60 mins prior to substrate addition by DTNB-based spectrophotometry
In short: (§2)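 PBP purified per earlier method. Pre-incubation: enzyme with inhibitor (DMF stock, 1% DMF final) at 25 °C for 60 min. Buffer for R39 (3.5 nM): 10 mM sodium phosphate pH 7.2, 100 mM NaCl, 100 mM D-alanine, 0.01 mg/mL BSA. Buffer for PBP2xR6: 10 mM sodium phosphate pH 7.0, 0.01 mg/mL BSA. S2d (1 mM) and DTNB (1 mM) then added. Initial hydrolysis rate read at 412 nm. Triplicates. IC50 by non-linear regression of residual activity over a concentration range, with 0.01% Triton X-100.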

[7] = target: T4, Penicillin-binding protein 2X (Streptococcus pneumoniae R6, UniProt P59676); assay: Inhibition of penicillin-sensitive Streptococcus pneumoniae R6 PBP2x using S2d as substrate incubated for 60 mins prior to substrate addition by DTNB-based spectrophotometry; in short: as §2
T4 sequence (P59676 whole entry): T1 sequence (whole entry)

[8] = Inhibition of Streptococcus pneumoniae PBP1b using PATP thioester as substrate incubated for 60 mins prior to substrate addition by DNTB-based spectrophotometry in the presence of triton X 100
In short: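 Assay B: S. pneumoniae PBP1b (0.2 µM) pre-incubated with inhibitor 60 min at 25 °C in 10 mM sodium phosphate pH 7.0, 100 mM D-alanine, 0.01 mg/mL BSA, 0.01% Triton X-100. Residual activity from initial rates of PATP thioester (5 mM) hydrolysis with DTNB (1.0 mM); IC50 by non-linear regression of residual activity across concentrations.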

Streptococcus pneumoniae [9] = assay: Inhibition of Streptococcus pneumoniae PBP1b using PATP thioester as substrate assessed as residual activity at 1 mM incubated for 60 mins prior to substrate addition by DNTB-based spectrophotometry
In short: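 PBP1b (0.2 µM) pre-incubated with inhibitor for 60 min at 25 °C in 10 mM sodium phosphate pH 7.0, 100 mM D-alanine, 0.01 mg/mL BSA. PATP thioester (5 mM) and DTNB (1.0 mM) then added. Residual activity derived from initial hydrolysis rates against no-inhibitor controls.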

[10] = target: T3, D-alanyl-D-alanine carboxypeptidase; assay: Binding affinity to Actinomadura sp. R39 PBP
Streptococcus pneumoniae [11] = assay: Inhibition of Streptococcus pneumoniae PBP1b assessed as residual activity at 100 uM incubated for 60 mins prior to fluoresceyl-ampicillin labelling measured after 20 mins by SDS-PAGE analysis in the presence of triton X 100; in short: as §1

D-alanyl-D-alanine carboxypeptidase (Actinomadura sp. R39), sequence (P39045 whole entry): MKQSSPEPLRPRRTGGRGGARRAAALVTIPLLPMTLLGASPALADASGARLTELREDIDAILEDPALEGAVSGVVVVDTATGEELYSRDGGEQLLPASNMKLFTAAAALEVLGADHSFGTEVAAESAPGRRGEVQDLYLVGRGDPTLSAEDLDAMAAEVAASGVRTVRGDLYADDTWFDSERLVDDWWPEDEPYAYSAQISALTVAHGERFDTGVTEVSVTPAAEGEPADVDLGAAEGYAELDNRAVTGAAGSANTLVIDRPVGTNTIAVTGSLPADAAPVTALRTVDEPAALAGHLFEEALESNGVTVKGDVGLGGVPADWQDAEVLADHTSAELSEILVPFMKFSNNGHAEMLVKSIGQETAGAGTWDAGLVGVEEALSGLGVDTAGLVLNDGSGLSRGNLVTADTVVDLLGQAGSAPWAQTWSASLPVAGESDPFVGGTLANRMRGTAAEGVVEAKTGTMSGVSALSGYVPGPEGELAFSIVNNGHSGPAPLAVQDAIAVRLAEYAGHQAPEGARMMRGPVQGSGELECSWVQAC
T3 sequence (P39045 whole entry): as above

| SMILES | Activity [1] [%] | Activity [2] [%] | IC50 [3] [µM] | Activity (Streptococcus pneumoniae [4]) [%] | Activity [5] [%] | Activity (Staphylococcus aureus) [%] | Activity (Enterococcus faecium) [%] | IC50 [6] [µM] | IC50 [7] [µM] | IC50 [8] [µM] | Activity (Streptococcus pneumoniae [9]) [%] | Ki [10] [µM] | Activity (Streptococcus pneumoniae [11]) [%] |
| --- | --- | --- | --- | --- | --- | --- | --- | --- | --- | --- | --- | --- | --- |
| COc1cccc(C(=O)NCB(O)O)c1 | 50 | 55 | 79 | 23 | 101 | 91 | 89 | – | – | – | – | – | – |
| COc1cccc(OC)c1C(=O)NCB(O)O | 0 | 26 | – | – | 100 | – | – | 1.3 | 278 | > 1000 | 67 | 1.5 | – |
| O=C(CCc1ccccc1)NCB(O)O | 51 | 71 | – | 0 | 99 | 83 | 79 | – | – | – | – | – | 95 |
| Cc1ccccc1C(=O)NCB(O)O | 45 | 70 | – | – | 105 | 88 | 85 | – | – | 18 | – | – | 27 |
